Reference: ChEMBL document CHEMBL1149572, “2-Aryl-N-acyl indole derivatives as liver X receptor (LXR) agonists” (Bioorg Med Chem Lett, 2007)

Tests used:
[1] = target: T1, Oxysterols receptor LXR-beta (Homo sapiens, UniProt P55055); experiment: Agonist activity at human LXRbeta receptor after 1 hr by HTRF cofactor recruitment assay; assay type: functional
T1 sequence (P55055 whole entry): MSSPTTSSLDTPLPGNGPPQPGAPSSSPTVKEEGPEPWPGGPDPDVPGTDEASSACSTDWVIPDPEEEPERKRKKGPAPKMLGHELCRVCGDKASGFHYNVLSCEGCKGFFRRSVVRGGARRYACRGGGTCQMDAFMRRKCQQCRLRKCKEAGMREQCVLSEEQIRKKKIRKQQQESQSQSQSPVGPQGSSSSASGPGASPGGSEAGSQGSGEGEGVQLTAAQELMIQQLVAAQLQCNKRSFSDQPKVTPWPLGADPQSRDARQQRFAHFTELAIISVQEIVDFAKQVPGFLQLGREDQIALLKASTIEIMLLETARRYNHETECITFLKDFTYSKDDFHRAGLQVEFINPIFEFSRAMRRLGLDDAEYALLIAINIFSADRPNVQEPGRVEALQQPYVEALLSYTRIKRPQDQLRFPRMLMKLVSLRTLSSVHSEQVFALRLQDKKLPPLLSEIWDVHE
Summary of the method: (§1)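 Cofactor recruitment was read by HTRF. Buffer was 50 mM Tris pH 7.5 with 50 mM KCl, 1 mM EDTA, 0.1% BSA and 1 mM DTT. Mixtures were shaken for 1 h at room temperature. Values are means of duplicates from a single experiment.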

[2] = target: T2, Oxysterols receptor LXR-alpha (Homo sapiens, UniProt Q13133); experiment: Agonist activity at human LXRalpha receptor after 1 hr by HTRF cofactor recruitment assay; assay type: functional; summary of the method: as §1
T2 sequence (Q13133 whole entry): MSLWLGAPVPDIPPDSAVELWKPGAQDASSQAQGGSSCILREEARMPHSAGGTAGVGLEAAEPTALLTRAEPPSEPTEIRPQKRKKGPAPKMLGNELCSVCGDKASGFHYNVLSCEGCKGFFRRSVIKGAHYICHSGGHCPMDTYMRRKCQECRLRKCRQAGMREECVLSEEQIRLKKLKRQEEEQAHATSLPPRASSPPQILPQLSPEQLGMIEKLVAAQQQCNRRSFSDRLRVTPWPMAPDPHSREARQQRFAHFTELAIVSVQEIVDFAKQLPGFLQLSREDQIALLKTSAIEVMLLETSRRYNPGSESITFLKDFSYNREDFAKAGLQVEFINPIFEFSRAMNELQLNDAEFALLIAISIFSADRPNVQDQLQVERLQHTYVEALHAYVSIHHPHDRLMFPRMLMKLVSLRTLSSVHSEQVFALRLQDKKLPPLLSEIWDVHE

THP-1 [3] = experiment: Induction of cholesterol efflux in THP1 cells; assay type: functional, cell-based; conditions: Homo sapiens
THP-1 [4] = experiment: Induction of ABCA1 gene expression in THP1 cells at 10 uM relative to control; assay type: functional, Homo sapiens
HepG2 [5] = experiment: Induction of SREBP1c gene expression in HepG2 cells at 10 uM relative to control; assay type: functional, Homo sapiens
THP-1 [6] = experiment: Induction of cholesterol efflux in THP1 cells at 10 uM relative to control; assay type: functional, Homo sapiens
Summary of the method: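 THP-1 cells differentiated to macrophages with 200 nM PMA for 30 h. Labelled with 1,2-3H(N)-cholesterol for 18 h alongside acLDL and 200 nM PMA. Exposed to vehicle or compound for 6 h in serum-free medium with 2 mg/ml BSA, then 18 h more with apoA-I added. Supernatant radioactivity read as fold-induction over vehicle. Mean of triplicates, single experiment.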

[7] = target: T1, Oxysterols receptor LXR-beta; experiment: Agonist activity at human LXRbeta receptor transfected in COS7 cells after 16 hrs by reporter transactivation assay; assay type: functional, cell-based, COS-7
Summary of the method: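 COS-7 cells were co-transfected for 24 h with human LXRb, RXRa and a luciferase reporter carrying three tandem LXR response elements. Cells were then treated with vehicle or compound for 16 h, and luciferase activity was measured in the lysate. EC50 was calculated from means of quadruplicates in a single experiment.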

[8] = target: T1, Oxysterols receptor LXR-beta; experiment: Agonist activity at human LXRbeta receptor transfected in COS7 cells after 16 hrs by reporter transactivation assay relative to GW-3965; assay type: functional, cell-based; conditions: cos-7
Summary of the method: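 COS-7 cells were transfected for 24 h with human LXRb, RXRa and an LXR-response-element luciferase reporter, then exposed to vehicle or compound for 16 h. Luciferase in the lysate was quantified and expressed as percent of the maximum induction given by GW3965. Values come from quadruplicates in a single experiment.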

HepG2 [9] = experiment: Induction of Lipogenesis in HepG2 cells at 10 uM relative to control; assay type: functional, Homo sapiens
Summary of the method: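 HepG2 cells pre-treated with vehicle or compound for 24 h, then given [14C]-glycerol and cultured a further 48 h. Cellular triglycerides extracted, separated by TLC and quantified by phosphorimaging. Lipogenesis expressed as fold-induction over vehicle-only control. Mean of triplicate samples, single experiment.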

CC(C)(C)OC(=O)n1c(-c2ccc(CCc3ccc(-c4ccccn4)s3)cc2)cc2ccccc21
EC50 [1]: 230 nM

CC(C)(C)OC(=O)n1c(-c2ccc(CCC(N)=O)cc2)cc2ccccc21
EC50 [2]: 1110 nM
EC50 (THP-1 [3]): 2400 nM
Ratio (THP-1 [4]): 5.7
Ratio (HepG2 [5]): 4
Ratio (THP-1 [6]): 1.9
EC50 [7]: 285 nM
Efficacy [8]: 70%
EC50 [1]: 57 nM
Ratio (HepG2 [9]): 2.7

CC(C)(C)OC(=O)n1c(-c2ccc(CCNS(=O)(=O)c3ccccc3)cc2)cc2ccccc21
EC50 [1]: 120 nM

CC(C)(C)OC(=O)n1c(-c2ccc(CNC(=O)c3ccccc3)cc2)cc2ccccc21
EC50 [1]: 1800 nM

CC(C)(C)OC(=O)n1c(-c2ccc(/C=C/C(N)=O)cc2)cc2ccccc21
EC50 [1]: 4900 nM

N#CCCc1ccc(-c2cc3ccccc3n2C(=O)c2ccccc2)cc1
EC50 [2]: 220 nM
EC50 (THP-1 [3]): 51 nM
Ratio (THP-1 [4]): 10.3
Ratio (HepG2 [5]): 5.3
Ratio (THP-1 [6]): 1.7
EC50 [7]: 42 nM
Efficacy [8]: 39%
EC50 [1]: 12 nM
Ratio (HepG2 [9]): 4

CC(C)(C)OC(=O)n1c(-c2ccc(CCC(=O)O)cc2)cc2ccccc21
EC50 [2]: 1150 nM
EC50 (THP-1 [3]): 7000 nM
Ratio (THP-1 [4]): 5.5
Ratio (THP-1 [6]): 1.4
EC50 [7]: 4580 nM
Efficacy [8]: 76%
EC50 [1]: 220 nM
Ratio (HepG2 [9]): 1.2

CC(C)(C)OC(=O)n1c(-c2ccc(CN)cc2)cc2ccccc21
EC50 [1]: 5600 nM

CC(C)(C)OC(=O)n1c(-c2cccc(CCNS(=O)(=O)c3ccccc3)c2)cc2ccccc21
EC50 [1]: 420 nM

CC(C)(C)OC(=O)n1c(-c2ccc(CCC#N)cc2)cc2ccccc21
EC50 [2]: 1190 nM
EC50 (THP-1 [3]): 2470 nM
Ratio (THP-1 [4]): 6
Ratio (HepG2 [5]): 2.5
Ratio (THP-1 [6]): 2.2
EC50 [7]: 576 nM
Efficacy [8]: 45%
EC50 [1]: 130 nM
Ratio (HepG2 [9]): 2.5

CC(C)CNC(=O)CCc1ccc(-c2cc3ccccc3n2C(=O)OC(C)(C)C)cc1
EC50 [1]: 1510 nM

CC(C)(C)OC(=O)n1c(-c2ccc(CNS(=O)(=O)c3ccccc3)cc2)cc2ccccc21
EC50 [1]: 220 nM

CC(C)(C)OC(=O)n1c(-c2ccc(CCC(=O)Nc3ccccc3)cc2)cc2ccccc21
EC50 [1]: 1780 nM

CC(C)(C)OC(=O)n1c(-c2ccc(CCCNC(=O)c3ccccc3)cc2)cc2ccccc21
EC50 [1]: 360 nM

CC(C)(C)OC(=O)n1c(-c2ccc3c(c2)CC(NS(=O)(=O)c2ccccc2)C3)cc2ccccc21 (centres undefined)
Ratio (THP-1 [4]): 8.4
Ratio (HepG2 [5]): 3.1
Ratio (THP-1 [6]): 1.6
Efficacy [8]: 43%
Ratio (HepG2 [9]): 3.1

O=C(O)Cc1cccc(OCCCN(Cc2cccc(C(F)(F)F)c2Cl)CC(c2ccccc2)c2ccccc2)c1
Ratio (THP-1 [4]): 10.7
Ratio (HepG2 [5]): 5.2
Ratio (THP-1 [6]): 1.8
Efficacy [8]: 100%
Ratio (HepG2 [9]): 2.7

CNC(=O)CCc1ccc(-c2cc3ccccc3n2C(=O)OC(C)(C)C)cc1
EC50 [1]: 490 nM

CC(C)(C)OC(=O)n1c(-c2ccc(NS(=O)(=O)c3ccccc3)cc2)cc2ccccc21
EC50 [1]: 1320 nM

CC(C)(C)OC(=O)n1c(-c2ccc(CCCNS(=O)(=O)c3ccccc3)cc2)cc2ccccc21
EC50 [1]: 350 nM

O=C(NCCc1ccc(-c2cc3ccccc3n2C(=O)c2ccccc2)cc1)c1ccccc1
EC50 [1]: 1780 nM

CC(C)(C)OC(=O)n1c(-c2ccc(CCCO)cc2)cc2ccccc21
EC50 [1]: 380 nM

CC(C)(C)OC(=O)n1c(-c2ccc(CC#N)cc2)cc2ccccc21
EC50 [1]: 300 nM

CC(C)(C)OC(=O)n1c(-c2ccc(OCCO)cc2)cc2ccccc21
EC50 [1]: 420 nM

CC(C)(C)OC(=O)n1c(-c2ccc(CCNS(=O)(=O)c3cccs3)cc2)cc2ccccc21
EC50 [1]: 58 nM

CC(C)(C)OC(=O)n1c(-c2ccc(CCNC(=O)c3ccccc3)cc2)cc2ccccc21
EC50 [1]: 1750 nM
